DENV2 CPE rescue: DENV2-induced cell death inhibition; DENV2-infected cells, cytopathic effect rescue, plate reader; CPE inhibition, % at 9.99 µM; 350,000 compounds, 1.7% hits; AID 651640; in the data active means CPE inhibition above about 20%, passing the limit was not always enough; inconclusive means no clear call, values can overlap the other calls; tested in BHK-21 cells
PDI inh: blocks human protein disulfide isomerase activity; P07237; PDI insulin aggregation turbidity, A650, 90 min; inhibition, % at 10 µM; 350,000 compounds, 0.052% hits; AID 588391;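 active means mean inhibition across replicates of 30% or more, whatever share of single replicates reach that level; inconclusive means mean inhibition below 30% while every single replicate reaches 30%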
Cneo AK release: Cryptococcus neoformans lysis via adenylate kinase release. C. neoformans lysis, adenylate kinase release luminescence, 4 h; normalised: neutral wells 0, clomiphene wells 100. lysis activity, % at 15 µM. 360,000 compounds, 0.2% hits. AID 651654;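 active means mean lysis activity across replicates of at least 80%, whatever share of replicates individually reach that level; inactive means mean lysis activity below 80%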
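Test system: log-phase Cryptococcus neoformans yeast cells; Quantity: yeast cell density of 5 × 10^6 cells/mL; Buffer or medium: YPD; Doses: single compound concentration per well; Timing: 4 h at 37 °C static, read 1 h later; Measured by: AK luminescence; Read-out basis: lysis from increased AK signal; Control set: Clomiphene as positive control.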
CFTR F508del cor: CFTR F508del correction in bronchial cells; 350,000 compounds, 0.36% hits; AID 720511; CFBE cells, YFP halide quenching; stimulated with forskolin plus potentiator P3; % fluorescence drop versus neutral controls; activity (quench increase), % at 7.58 µM;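 active means mean added fluorescence quench of at least 8% versus neutral control, with both replicates also reaching 8%; inconclusive means only one of the mean or replicate conditions met; inactive means mean below 8% and not both replicates reaching 8%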;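 further: cells transiently co-express mutant CFTR-F508del with the halide-sensitive YFP; corrector assay measuring rescue of mutant channel to the surface after 24 h compound exposure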
ERp5 inh: inhibitors of human ERp5; inhibition, % at 9.99 µM; Q15084; 350,000 compounds, 0.05% hits; ERp5 insulin aggregation, absorbance 650 nm, 90 min;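 active means mean replicate inhibition above about 25%, with every replicate also reaching it, limit read from the data, passing the limit was not always enough; inconclusive means only one of those two criteria met; inactive means neither criterion met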
Target sequence (Q15084 whole entry, looked up): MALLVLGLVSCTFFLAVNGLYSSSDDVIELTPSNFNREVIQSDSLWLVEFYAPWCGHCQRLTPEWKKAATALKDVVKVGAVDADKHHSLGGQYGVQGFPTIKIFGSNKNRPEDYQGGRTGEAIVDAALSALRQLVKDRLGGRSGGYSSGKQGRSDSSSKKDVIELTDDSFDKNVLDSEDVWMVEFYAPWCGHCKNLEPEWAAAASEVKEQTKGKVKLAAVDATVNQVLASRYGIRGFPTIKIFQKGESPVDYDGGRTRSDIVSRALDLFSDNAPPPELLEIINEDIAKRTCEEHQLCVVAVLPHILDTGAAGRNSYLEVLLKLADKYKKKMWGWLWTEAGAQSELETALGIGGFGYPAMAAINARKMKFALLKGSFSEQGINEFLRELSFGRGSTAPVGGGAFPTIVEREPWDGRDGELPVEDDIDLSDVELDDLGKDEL
C2C12 statin: protects C2C12 myotubes from simvastatin toxicity. ATP luminescence, 48 h; scaled: DMSO 0, geranylgeraniol control 100. rescue of ATP level, % at 7.49 µM. 330,000 compounds, 0.78% hits;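 active means mean ATP rescue above about 67%, or every replicate alone reaching that limit, limit read from the data, passing the limit was not always enough; inconclusive means no clear call, values can overlap the other calls; inactive means mean under the limit and some replicate under it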;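 further: myotubes were challenged with 10 µM simvastatin during compound exposure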
Of the large screens only hits and unclear results are named; the others gave an inactive call. A selection: hits, their analogues and other compounds. The true share with any hit is near 2.3%.

CC(C)C#Cc1ccc([C@@H]2[C@@H](C#N)N(C(=O)C3CCC3)[C@@H]2CO)cc1	none (no result: PDI inh)
CC(C)NC(=O)N(C)C[C@H]1Oc2c(NC(=O)C3CCCCC3)cccc2C(=O)N([C@H](C)CO)C[C@H]1C	Cneo AK release 114 (no result: PDI inh)
COc1ccc(C#Cc2ccc3c(c2)O[C@@H](CN(C)C(C)=O)[C@@H](C)CN([C@H](C)CO)S3(=O)=O)cc1	Cneo AK release 102 (no result: PDI inh)
CN(C)CCCNc1cc(O)c2ncccc2c1	DENV2 CPE rescue 57
CCOCc1nnc(NC(=O)c2cc(OC)c(OC)c(OC)c2)s1	none
O=C1CCN(CCc2ccccc2)CCN1[C@H](COc1ccccc1)c1ccccc1	DENV2 CPE rescue 98.9
O=C(C[C@H]1CC[C@@H]2[C@H](COC[C@@H](O)CN2S(=O)(=O)c2cccc(Cl)c2)O1)N1CCOCC1	none (no result: PDI inh)
C[C@H](CO)N1C[C@H](C)[C@@H](CN(C)C(=O)Nc2ccc(C(F)(F)F)cc2)Oc2c(NC(=O)C3CCOCC3)cccc2C1=O	DENV2 CPE rescue inconclusive (no result: PDI inh)
C[C@H](CO)N1C[C@H](C)[C@@H](CN(C)Cc2ccc(C(F)(F)F)cc2)OCCCC[C@H](C)Oc2ccc(NC(=O)NC3CCCCC3)cc2C1=O	none (no result: PDI inh, C2C12 statin)
Cc1ccc(S(=O)(=O)N2C[C@@H](O)COC[C@@H]3O[C@H](CC(=O)NCc4ccc5c(c4)OCO5)CC[C@H]32)cc1	Cneo AK release 109 (no result: DENV2 CPE rescue, PDI inh)
CCN(CC(=O)Nc1c(F)cccc1F)C(=O)c1ccc(C(=O)c2ccccc2)cc1	none (no result: Cneo AK release, C2C12 statin)
CCC(=O)N1CC2(CN(Cc3ccc(F)cc3)C2)c2c(n(C)c3cc(OC)ccc23)[C@@H]1CO	DENV2 CPE rescue 21 (no result: PDI inh, Cneo AK release, C2C12 statin)
CCCC#Cc1cnc2c(c1)C(=O)N([C@H](C)CO)C[C@H](C)[C@H](CN(C)C(=O)C1CCC1)O2	DENV2 CPE rescue 23 (no result: PDI inh)
C[C@@H]1CN([C@@H](C)CO)C(=O)Cc2cc(NS(=O)(=O)c3ccccc3)ccc2O[C@@H]1CN(C)Cc1ccc(Oc2ccccc2)cc1	DENV2 CPE rescue 25 (no result: PDI inh)
O=C(Cn1cnc2c(cnn2-c2ccc(Cl)cc2)c1=O)NCC1CCCO1 (stereo not given)	C2C12 statin 85 (no result: DENV2 CPE rescue, CFTR F508del cor, ERp5 inh)
COCCNC(=O)C[C@@H]1CC[C@H]2[C@@H](COc3ccc(NC(=O)c4cc(C)on4)cc3C(=O)N2C)O1	none (no result: PDI inh)
CCCCOc1ccc(C(=O)N/N=C/c2ccc(OCCN3CCCCC3)c(OC)c2)cc1	DENV2 CPE rescue 32
COc1ccc2c3c(n(C)c2c1)[C@H](CO)N(C)CC31CCN(C(=O)CN2CCOCC2)CC1	DENV2 CPE rescue 53 (no result: PDI inh, Cneo AK release, C2C12 statin)
Cc1ccc(C(=O)CSc2nnc(-c3ccco3)n2Cc2ccccc2)cc1	C2C12 statin 83 (no result: DENV2 CPE rescue, CFTR F508del cor, ERp5 inh)
COc1ccc(NC(=O)N(C)C[C@@H]2OCCCC[C@H](C)Oc3ccc(NS(=O)(=O)c4c(C)noc4C)cc3C(=O)N([C@H](C)CO)C[C@@H]2C)cc1	none (no result: PDI inh, ERp5 inh)
CCOc1[nH]n(-c2ccccc2)c(=O)c1C=Nc1ccccc1	none
C[C@H]1CCCCO[C@H](CN(C)C(=O)Cc2ccccc2)[C@@H](C)CN([C@@H](C)CO)C(=O)c2cc(N(C)C)ccc2O1	CFTR F508del cor 10.8 (no result: DENV2 CPE rescue, PDI inh, Cneo AK release, ERp5 inh)
C[C@H](CO)N1C[C@H](C)[C@H](CN(C)S(=O)(=O)c2ccc(Oc3ccccc3)cc2)OCc2cn(nn2)CCCC1=O	DENV2 CPE rescue 22.1 (no result: PDI inh)
CCCNC(=O)N1C[C@H](O)COC[C@@H]2O[C@H](CC(=O)N3CCOCC3)CC[C@H]21	none (no result: PDI inh)
O=C(NCc1ccccc1)[C@@H]1[C@@H](CO)[C@@H]2Cn3c(cccc3=O)[C@H]1N2Cc1ccccn1	DENV2 CPE rescue 40 (no result: PDI inh)
Cc1noc(C)c1NC(=O)N(C)C[C@@H]1OCCCC[C@H](C)Oc2ccc(NS(=O)(=O)c3ccc(F)cc3)cc2C(=O)N([C@@H](C)CO)C[C@@H]1C	none (no result: PDI inh)
C[C@H](CO)N1C[C@H](C)[C@@H](CN(C)CC2CC2)Oc2ccc(NS(=O)(=O)c3ccc(F)cc3)cc2CC1=O	none (no result: PDI inh)
COc1cccc(S(=O)(=O)N2CCC3(CC2)CN(C(=O)Nc2cccc(F)c2)[C@@H](CO)c2[nH]c4cc(OC)ccc4c23)c1	none (no result: PDI inh, Cneo AK release, C2C12 statin)
CO/N=C/C(C#N)=C/c1cc(C(=O)c2ccccc2)cn1C	DENV2 CPE rescue 46.3 (no result: Cneo AK release, C2C12 statin)
Cc1noc(C)c1NC(=O)Nc1ccc2c(c1)C(=O)N([C@H](C)CO)C[C@H](C)[C@H](CN(C)C(=O)Nc1c(C)noc1C)OCCCC[C@H](C)O2	none (no result: PDI inh, C2C12 statin)
CC1COCC(C)N1C(=O)c1cccnc1 (stereo not given)	none
C[C@@H](CO)NC(=O)c1ccc2c3n(nc2c1)-c1ccccc1CO3	DENV2 CPE rescue 39.8
CC(C)NC(=O)Nc1ccc2c(c1)C(=O)N(C)[C@H]1CC[C@H](CC(=O)Nc3ccccc3)O[C@H]1CO2	DENV2 CPE rescue inconclusive (no result: PDI inh)
CC(=O)N1[C@@H]2Cn3c(ccc(-c4ccc(F)cc4)c3=O)[C@H]1[C@@H](C(=O)N(C)C)[C@@H]2CO	DENV2 CPE rescue 27 (no result: PDI inh, CFTR F508del cor)
COc1ccc(CNC(=O)C[C@H]2CC[C@H]3[C@@H](COc4ccc(NC(=O)C5CC5)cc4C(=O)N3C)O2)cc1	Cneo AK release 91 (no result: PDI inh)
C[C@H]1CCCCO[C@@H](CN(C)S(=O)(=O)c2ccccc2)[C@@H](C)CN([C@@H](C)CO)C(=O)c2cc(NS(=O)(=O)c3cn(C)cn3)ccc2O1	none (no result: PDI inh, C2C12 statin)
Cc1[nH]c(-c2ccc(F)cc2)cc1C(=O)N1CCN(c2ccccc2F)CC1	none
C[C@@H](NC(=O)C[C@@H]1C=C[C@H](NC(=O)CN2CCOCC2)[C@@H](CO)O1)c1ccccc1	none (no result: PDI inh)
Cc1cc(=O)nc2c3ccccc3n(C(C)C(=O)NCCN3CCOCC3)n12 (stereo not given)	DENV2 CPE rescue 35
C/C(=N\NC(N)=S)c1cc(-c2ccccc2)c(-c2ccccc2)s1	DENV2 CPE rescue inconclusive, C2C12 statin 108
CCOC(=O)N1CCN(C(=O)c2ccc3c(=O)n(CCc4ccccc4)c(=O)[nH]c3c2)CC1	C2C12 statin 177 (no result: DENV2 CPE rescue, CFTR F508del cor, ERp5 inh)
O=C(C[C@H]1CC[C@H](NC(=O)C2CCC2)[C@@H](CO)O1)NC1CCC1	DENV2 CPE rescue 40 (no result: PDI inh)
C[C@@H]1CCCCO[C@H](CN(C)C(=O)Nc2ccc(F)cc2)[C@H](C)CN([C@@H](C)CO)C(=O)c2cc(NS(=O)(=O)c3ccc(Cl)cc3)ccc2O1	Cneo AK release 93.9 (no result: PDI inh, C2C12 statin)
O=C(C[C@H]1CC[C@@H]2[C@H](COC[C@H](O)CN2C(=O)c2ccncc2)O1)NCc1ccc(-c2ccccc2)cc1	DENV2 CPE rescue 20 (no result: PDI inh)
Cc1noc(C)c1NC(=O)N(C)C[C@@H]1Oc2ccc(NS(=O)(=O)c3c(C)noc3C)cc2CC(=O)N([C@H](C)CO)C[C@H]1C	DENV2 CPE rescue inconclusive (no result: PDI inh)
O=C(c1ccco1)N1CCN(C(=O)c2ccc(-c3cccc(C(F)(F)F)c3)o2)CC1	DENV2 CPE rescue 101 (no result: Cneo AK release, C2C12 statin)
CCOC(=O)c1ccc(Nc2sc(C(=O)c3cccc([N+](=O)[O-])c3)c(N)c2C#N)cc1	CFTR F508del cor 12
COCCNC(=S)N1CCN(S(=O)(=O)c2ccc(Cl)s2)CC1	DENV2 CPE rescue 44.7
C[C@@H]1CN([C@@H](C)CO)C(=O)c2cc(C#Cc3cccnc3)cnc2O[C@H]1CN(C)C	none (no result: PDI inh)
Cc1ccc2c(c1)c1c3n2CCN(C(=O)CCl)C3CCC1 (stereo not given)	PDI inh 59
O=S(=O)(NC1=NCCCCC1)c1ccc(F)cc1	none

Screening results as filed in PubChem BioAssay.
